Data as given in ChEMBL document CHEMBL5247578, “Effective synthesis of benzimidazoles-imidazo[1,2-a]pyrazine conjugates: A comparative study of mono-and bis-benzimidazoles for antitumor activity” (Eur J Med Chem, 2019).

Experiments:
RPMI-8226 = assay: Antiproliferative activity against human RPMI-8226 cells assessed as cell growth inhibition at 10 uM incubated for 48 hrs by sulforhodamine B assay relative to control; assay type: functional
Procedure, shortened: (§1)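 NCI-60 single-dose screen at 10^-5 M. Cells grown in RPMI 1640 with 5% FBS and 2 mM L-glutamine, plated at 5,000–40,000 cells/well, and preincubated 24 h. Drug (DMSO stock) added and incubated 48 h at 37 °C, 5% CO2. Adherent cells fixed with cold TCA, stained with 0.4% SRB in 1% acetic acid, dye solubilized in 10 mM trizma base, A515 read. Percent growth taken against time-zero and untreated control.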

DU-145 = assay: Antiproliferative activity against human DU-145 cells assessed as cell growth inhibition at 10 uM incubated for 48 hrs by sulforhodamine B assay relative to control; assay type: functional
Procedure, shortened: (§2)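 NCI-60 one-dose prescreen at 10^-5 M. Cells grown in RPMI 1640 with 5% FBS and 2 mM glutamine, preincubated 24 h, then exposed 48 h at 37 °C. Adherent lines TCA-fixed, SRB-stained, A515 read. Growth percent relative to time-zero and control; negative values mean cell kill.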

SR = assay: Antiproliferative activity against human SR cells assessed as cell growth inhibition at 10 uM incubated for 48 hrs by sulforhodamine B assay relative to control; assay type: functional; procedure, shortened: as §1
HOP-92 = assay: Antiproliferative activity against human HOP-92 cells assessed as cell growth inhibition at 10 uM incubated for 48 hrs by sulforhodamine B assay relative to control; assay type: functional; procedure, shortened: as §2
NCI-H460 = assay: Antiproliferative activity against human NCI-H460 cells assessed as cell growth inhibition at 10 uM incubated for 48 hrs by sulforhodamine B assay relative to control; assay type: functional; procedure, shortened: as §1
SNB-75 = assay: Antiproliferative activity against human SNB-75 cells assessed as cell growth inhibition at 10 uM incubated for 48 hrs by sulforhodamine B assay relative to control; assay type: functional; procedure, shortened: as §1
OVCAR-8 = assay: Antiproliferative activity against human OVCAR-8 cells assessed as cell growth inhibition at 10 uM incubated for 48 hrs by sulforhodamine B assay relative to control; assay type: functional; procedure, shortened: as §1
UACC-62 = assay: Antiproliferative activity against human UACC-62 cells assessed as cell growth inhibition at 10 uM incubated for 48 hrs by sulforhodamine B assay relative to control; assay type: functional; procedure, shortened: as §1
KM12 = assay: Antiproliferative activity against human KM12 cells assessed as cell growth inhibition at 10 uM incubated for 48 hrs by sulforhodamine B assay relative to control; assay type: functional; procedure, shortened: as §1
UO-31 = assay: Antiproliferative activity against human UO-31 cells assessed as cell growth inhibition at 10 uM incubated for 48 hrs by sulforhodamine B assay relative to control; assay type: functional; procedure, shortened: as §1
SK-MEL-5 = assay: Antiproliferative activity against human SK-MEL-5 cells assessed as cell growth inhibition at 10 uM incubated for 48 hrs by sulforhodamine B assay relative to control; assay type: functional; procedure, shortened: as §1
MDA-MB-468 = assay: Antiproliferative activity against human MDA-MB-468 cells assessed as cell growth inhibition at 10 uM incubated for 48 hrs by sulforhodamine B assay relative to control; assay type: functional; procedure, shortened: as §1
NCI-H23 = assay: Antiproliferative activity against human NCI-H23 cells assessed as cell growth inhibition at 10 uM incubated for 48 hrs by sulforhodamine B assay relative to control; assay type: functional; procedure, shortened: as §1
786-0 = assay: Antiproliferative activity against human 786-0 cells assessed as cell growth inhibition at 10 uM incubated for 48 hrs by sulforhodamine B assay relative to control; assay type: functional
Procedure, shortened: (§3)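 Single-dose NCI-60 prescreen at 10^-5 M. Cells in RPMI 1640 with 5% FBS and 2 mM L-glutamine, seeded 5,000–40,000 cells/well with 24 h preincubation, then drug exposure for 48 h at 37 °C under 5% CO2. Growth read by SRB staining of TCA-fixed cells at 515 nm against time-zero and untreated controls. Negative growth values denote cell kill.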

U-251 = assay: Antiproliferative activity against human U-251 cells assessed as cell growth inhibition at 10 uM incubated for 48 hrs by sulforhodamine B assay relative to control; assay type: functional; procedure, shortened: as §1
NCI-H226 = assay: Antiproliferative activity against human NCI-H226 cells assessed as cell growth inhibition at 10 uM incubated for 48 hrs by sulforhodamine B assay relative to control; assay type: functional; procedure, shortened: as §1
NCI-H522 = assay: Antiproliferative activity against human NCI-H522 cells assessed as cell growth inhibition at 10 uM incubated for 48 hrs by sulforhodamine B assay relative to control; assay type: functional; procedure, shortened: as §1
BT-549 = assay: Antiproliferative activity against human BT-549 cells assessed as cell growth inhibition at 10 uM incubated for 48 hrs by sulforhodamine B assay relative to control; assay type: functional; procedure, shortened: as §3
HT-29 = assay: Antiproliferative activity against human HT-29 cells assessed as cell growth inhibition at 10 uM incubated for 48 hrs by sulforhodamine B assay relative to control; assay type: functional; procedure, shortened: as §1
A549 = assay: Antiproliferative activity against human A549 cells assessed as cell growth inhibition at 10 uM incubated for 48 hrs by sulforhodamine B assay relative to control; assay type: functional; procedure, shortened: as §3
MOLT-4 = assay: Antiproliferative activity against human MOLT-4 cells assessed as cell growth inhibition at 10 uM incubated for 48 hrs by sulforhodamine B assay relative to control; assay type: functional; procedure, shortened: as §1
HCT-116 = assay: Antiproliferative activity against human HCT-116 cells assessed as cell growth inhibition at 10 uM incubated for 48 hrs by sulforhodamine B assay relative to control; assay type: functional; procedure, shortened: as §2
T47D = assay: Antiproliferative activity against human T47D cells assessed as cell growth inhibition at 10 uM incubated for 48 hrs by sulforhodamine B assay relative to control; assay type: functional; procedure, shortened: as §1
HL-60 = assay: Antiproliferative activity against human HL-60 cells assessed as cell growth inhibition at 10 uM incubated for 48 hrs by sulforhodamine B assay relative to control; assay type: functional; procedure, shortened: as §2
MDA-MB-231 = assay: Antiproliferative activity against human MDA-MB-231 cells assessed as cell growth inhibition at 10 uM incubated for 48 hrs by sulforhodamine B assay relative to control; assay type: functional; procedure, shortened: as §1
CCRF-CEM = assay: Antiproliferative activity against human CCRF-CEM cells assessed as cell growth inhibition at 10 uM incubated for 48 hrs by sulforhodamine B assay relative to control; assay type: functional; procedure, shortened: as §3
[1] = n-Octanol/phosphate buffer partition coefficient, logP of the compound at pH 7.4 incubated for 85 mins by shake-flask method; assay type: physicochemical
Procedure, shortened: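 Octanol–water partition by shake-flask: n-octanol with 0.15 M phosphate buffer pH 7.4 at 10:1 volumes. Buffer-phase absorbance read before mixing, then shaken 50 min and centrifuged at 2500 rpm for 35 min. Buffer absorbance read again; P = (Ai−Af)/Af × Vw/Vo.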

PC-3 = assay: Antiproliferative activity against human PC-3 cells assessed as cell growth inhibition at 10 uM incubated for 48 hrs by sulforhodamine B assay relative to control; assay type: functional; procedure, shortened: as §1
HCT-15 = assay: Antiproliferative activity against human HCT-15 cells assessed as cell growth inhibition at 10 uM incubated for 48 hrs by sulforhodamine B assay relative to control; assay type: functional; procedure, shortened: as §2
K562 = assay: Antiproliferative activity against human K562 cells assessed as cell growth inhibition at 10 uM incubated for 48 hrs by sulforhodamine B assay relative to control; assay type: functional; procedure, shortened: as §1
A498 = assay: Antiproliferative activity against human A498 cells assessed as cell growth inhibition at 10 uM incubated for 48 hrs by sulforhodamine B assay relative to control; assay type: functional; procedure, shortened: as §3
LOX IMVI = assay: Antiproliferative activity against human LOX IMVI cells assessed as cell growth inhibition at 10 uM incubated for 48 hrs by sulforhodamine B assay relative to control; assay type: functional; procedure, shortened: as §1
SN12C = assay: Antiproliferative activity against human SN12C cells assessed as cell growth inhibition at 10 uM incubated for 48 hrs by sulforhodamine B assay relative to control; assay type: functional; procedure, shortened: as §1
SNB-19 = assay: Antiproliferative activity against human SNB-19 cells assessed as cell growth inhibition at 10 uM incubated for 48 hrs by sulforhodamine B assay relative to control; assay type: functional; procedure, shortened: as §1
SF-539 = assay: Antiproliferative activity against human SF-539 cells assessed as cell growth inhibition at 10 uM incubated for 48 hrs by sulforhodamine B assay relative to control; assay type: functional; procedure, shortened: as §1
IGROV-1 = assay: Antiproliferative activity against human IGROV-1 cells assessed as cell growth inhibition at 10 uM incubated for 48 hrs by sulforhodamine B assay relative to control; assay type: functional; procedure, shortened: as §1
ACHN = assay: Antiproliferative activity against human ACHN cells assessed as cell growth inhibition at 10 uM incubated for 48 hrs by sulforhodamine B assay relative to control; assay type: functional; procedure, shortened: as §3
TK-10 = assay: Antiproliferative activity against human TK-10 cells assessed as cell growth inhibition at 10 uM incubated for 48 hrs by sulforhodamine B assay relative to control; assay type: functional; procedure, shortened: as §1
HCC 2998 = assay: Antiproliferative activity against human HCC 2998 cells assessed as cell growth inhibition at 10 uM incubated for 48 hrs by sulforhodamine B assay relative to control; assay type: functional; procedure, shortened: as §2
Hs-578T = assay: Antiproliferative activity against human Hs-578T cells assessed as cell growth inhibition at 10 uM incubated for 48 hrs by sulforhodamine B assay relative to control; assay type: functional; procedure, shortened: as §1
SK-MEL-2 = assay: Antiproliferative activity against human SK-MEL-2 cells assessed as cell growth inhibition at 10 uM incubated for 48 hrs by sulforhodamine B assay relative to control; assay type: functional; procedure, shortened: as §1
RXF 393 = assay: Antiproliferative activity against human RXF 393 cells assessed as cell growth inhibition at 10 uM incubated for 48 hrs by sulforhodamine B assay relative to control; assay type: functional; procedure, shortened: as §1

SMILES | inhibition at 10 µM (RPMI-8226) | inhibition at 10 µM (DU-145) | inhibition at 10 µM (SR) | inhibition at 10 µM (HOP-92) | inhibition at 10 µM (OVCAR-8) | inhibition at 10 µM (UACC-62) | inhibition at 10 µM (KM12) | inhibition at 10 µM (UO-31) | inhibition at 10 µM (SK-MEL-5) | inhibition at 10 µM (MDA-MB-468) | inhibition at 10 µM (NCI-H23) | inhibition at 10 µM (786-0) | inhibition at 10 µM (U-251) | inhibition at 10 µM (NCI-H226) | inhibition at 10 µM (NCI-H522) | inhibition at 10 µM (HT-29) | inhibition at 10 µM (A549) | inhibition at 10 µM (MOLT-4) | inhibition at 10 µM (HCT-116) | inhibition at 10 µM (T47D) | also measured
c1csc(-c2cn3ccnc3c(-c3ccc4ncn(C5CCCCC5)c4c3)n2)c1 | 52.3% | 5.07% | 27.2% | 32.5% | 9.34% | 24.8% | 4.89% | 10.9% | 8.05% | 15.1% | 5.95% | 4.1% | 3.92% | 17.1% | 13.2% | 0.09% | 5.33% | 30.8% | 21.1% | 70.3% | inhibition at 10 µM (NCI-H460): 1.3%; inhibition at 10 µM (SNB-75): 8.13%; inhibition at 10 µM (BT-549): 12.2%; inhibition at 10 µM (HL-60): 26.6%; inhibition at 10 µM (MDA-MB-231): 10.8%; inhibition at 10 µM (CCRF-CEM): 46.4%; logD at 1.417 h [1]: 1.38; inhibition at 10 µM (PC-3): 49.1%; inhibition at 10 µM (HCT-15): 2.33%; inhibition at 10 µM (K562): 26.9%; inhibition at 10 µM (A498): 25%; inhibition at 10 µM (LOX IMVI): 1.07%; inhibition at 10 µM (SN12C): 2.84%
c1cn2cc(-c3ccsc3)nc(-c3ccc4ncn(C5CCCCC5)c4c3)c2n1 | 37.9% | 1.36% | 14.3% | 27.8% | 12.1% | 18.4% | 15.4% | 23.1% | 25% | 21.8% | 10% | 6.35% | 6.09% | 6.34% | 10.2% | 5.68% | 3.97% | 30% | 13.3% | 63.7% | inhibition at 10 µM (SNB-19): 0.39%; inhibition at 10 µM (SF-539): 6.29%; inhibition at 10 µM (IGROV-1): 1.51%; inhibition at 10 µM (ACHN): 5.76%; inhibition at 10 µM (TK-10): 3.37%; inhibition at 10 µM (HCC 2998): 2.18%; inhibition at 10 µM (Hs-578T): 5.56%; inhibition at 10 µM (HL-60): 18.4%; inhibition at 10 µM (MDA-MB-231): 1.35%; inhibition at 10 µM (CCRF-CEM): 29.2%; logD at 1.417 h [1]: 1.81; inhibition at 10 µM (PC-3): 19.9%; inhibition at 10 µM (HCT-15): 1.37%; inhibition at 10 µM (SK-MEL-2): 3.68%; inhibition at 10 µM (K562): 22%; inhibition at 10 µM (RXF 393): 8.63%; inhibition at 10 µM (A498): 20.1%; inhibition at 10 µM (LOX IMVI): 4.9%
